Results on nine molecules are retold here after ChEMBL document CHEMBL1124977, “Synthesis of acyclic and dehydroaspartic acid analogues of Ac-Asp-Glu-OH and their inhibition of rat brain N-acetylated alpha-linked acidic dipeptidase (NAALA dipeptidase)” (J Med Chem, 1990).

The structures appear in SMILES notation. Residues, ends and D or L forms follow the SMILES beside them.

The target of assay [1] is T1, Glutamate carboxypeptidase 2 (Rattus norvegicus, UniProt P70627). The experiment in a line: Concentration required for 50%inhibition of Ac-Asp-[3,4-3H]-Glu-OH hydrolysis against rat forebrain N-Acetylated alpha-linked Dipeptidase (NAALA Dipeptidase). The method in brief:
(§1)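 Enzyme source: "buffy coat" synaptic membranes from Sprague-Dawley rat (45–90 days) forebrain, washed in 0.1 M Hepes pH 7.4 and stored frozen. Inhibitor was tested at about 2- and 4-fold above and below the estimated IC50. Mean of three experiments ± SEM.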

Assay [2] concerns the target T1, Glutamate carboxypeptidase 2. The experiment in a line: Tested for Ac-Asp-[3,4-3H]-Glu-OH hydrolysis inhibitory activity against rat forebrain N-Acetylated alpha-linked Dipeptidase (NAALA Dipeptidase). The method in brief:
(§2)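 Ki used the same rat forebrain membrane assay (Hepes pH 7.4, NaCl, CoCl₂, radiometric ³H-Glu read-out). Substrate was 0.25, 0.5, 1.0, 2.0 and 5.0 μM. Inhibitor was tested at 0, IC50, and 2- and 4-fold above and below IC50. Lineweaver–Burk slopes were replotted against [inhibitor]. Ki equals the slope at 0 μM inhibitor divided by the replot slope. Ki was determined only when IC50 <100 μM.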

For assay [3] the target is unchanged. The experiment in a line: Concentration required for 50%inhibition of Ac-Asp-[3,4-3H]-Glu-OH hydrolysis against rat forebrain N-acetylated-alpha-linked acidic dipeptidase. A digest of the protocol:
as §1

The target is the same in assay [4]. The experiment in a line: Tested for Ac-Asp-[3,4-3H]-Glu-OH hydrolysis inhibitory activity against rat forebrain N-acetylated-alpha-linked acidic dipeptidase. The method in brief: as §2

T1 sequence (P70627 whole entry): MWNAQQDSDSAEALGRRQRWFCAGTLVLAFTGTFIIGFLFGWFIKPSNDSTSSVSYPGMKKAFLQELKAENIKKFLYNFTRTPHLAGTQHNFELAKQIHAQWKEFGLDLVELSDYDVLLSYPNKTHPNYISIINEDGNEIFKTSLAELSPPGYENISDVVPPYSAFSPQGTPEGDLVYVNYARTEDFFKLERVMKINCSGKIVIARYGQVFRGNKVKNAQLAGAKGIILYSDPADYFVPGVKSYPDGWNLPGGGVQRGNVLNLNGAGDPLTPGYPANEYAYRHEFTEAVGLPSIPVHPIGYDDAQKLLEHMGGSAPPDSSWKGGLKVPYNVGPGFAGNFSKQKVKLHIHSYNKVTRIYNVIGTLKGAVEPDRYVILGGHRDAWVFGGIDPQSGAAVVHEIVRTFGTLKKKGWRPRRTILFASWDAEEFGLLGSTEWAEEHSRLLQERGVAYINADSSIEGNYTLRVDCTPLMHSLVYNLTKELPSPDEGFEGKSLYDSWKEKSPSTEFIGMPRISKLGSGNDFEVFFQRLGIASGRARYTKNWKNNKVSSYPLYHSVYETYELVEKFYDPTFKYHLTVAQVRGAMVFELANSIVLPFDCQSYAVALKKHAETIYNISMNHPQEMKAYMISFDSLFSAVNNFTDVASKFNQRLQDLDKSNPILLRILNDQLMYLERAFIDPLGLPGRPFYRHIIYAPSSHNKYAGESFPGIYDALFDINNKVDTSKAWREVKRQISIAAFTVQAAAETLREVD

With `CC(=O)N[C@@H](CCC(=O)O)C(=O)N[C@@H](CCC(=O)O)C(=O)O` (Ac-Glu-Glu-OH), the IC50 in assay [1] turned out to be 9 µM. In assay [2], this molecule registered a Ki of 3.5 µM.

`CC(=O)N[C@@H](CC(=O)O)CC(=O)N[C@@H](CCC(=O)O)C(=O)O` returned a 50% inhibitory concentration (IC50) in assay [3] of 8 µM. This molecule also registered an inhibition constant (Ki) in assay [4] of 3.2 µM.

`O=C(O)/C=C/C(=O)N[C@@H](CCC(=O)O)C(=O)O` came in with an IC50 in assay [3] of 0.8 µM. In assay [4], the inhibitory constant (Ki) was determined as 0.4 µM.

Regarding `CC(=O)N[C@@H](CC(=O)O)C(=O)N[C@@H](CCC(=O)O)CC(=O)O`, the midpoint of inhibition in assay [3], the IC50, lay at 200 µM.

On to `CC(=O)N[C@H](CC(=O)O)C(=O)N[C@@H](CCC(=O)O)C(=O)O`, for which, in assay [1], the IC50 was found to be 15 µM. The molecule also registered an inhibition constant Ki in assay [4] of 8.5 µM.

In the case of `CC(=O)N[C@@H](CCC(=O)O)C(=O)N[C@@H](CC(=O)O)C(=O)O` (Ac-Glu-Asp-OH), the IC50 in assay [3] was 193 µM.

In turn, `CC(=O)N[C@@H](CC(=O)O)C(=O)N[C@@H](CC(=O)O)C(=O)O` (Ac-Asp-Asp-OH) had a concentration for half-maximal inhibition (IC50) in assay [3] of 250 µM. This IC50 and that of the molecule before are within 1.5-fold of each other.

In the case of `O=C(O)/C=C\C(=O)N[C@@H](CCC(=O)O)C(=O)O`, the IC50 in assay [3] worked out at 83 µM. Moreover, the Ki in assay [4] came out at 41 µM.

For the molecule `O=C(O)CCC(=O)N[C@@H](CCC(=O)O)C(=O)O`, 2.5 µM corresponded to half-maximal inhibition in assay [3] (IC50). This molecule also gave a Ki in assay [4] of 0.9 µM.

Broadly, the IC50 is the concentration that gives 50% inhibition. A high value points to weaker potency in that assay. In general, Ki refers to a measure of affinity in units of concentration, obtained from inhibition or displacement.
